# Source: PubChem (Sanford-Burnham Center for Chemical Genomics)
# 697 NFkB inh = inhibitors of PMA/ionomycin-induced NF-kB reporter, 697 cells, primary screen, B-cell NF-kB inhibitor project, cell-based, luminescence, uHTS; 697 B-cell NF-kB luciferase reporter, 16 h; inhibition, % at 4 µM; 0.33% of 330,000 active; in the data active means inhibition above about 35%
# UPR XBP1 act = activators of adaptive XBP1 UPR arm, primary screen, cell-based, CHO-XBP1 luciferase reporter, luminescence, uHTS. AID 463104, 2010. 0.33% of 330,000 active. IRE1-XBP1 UPR activation; percent of tunicamycin response, DMSO as zero. activation, % at 20 µM;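 active means versus positive control, 20 µM dose yields 30% or more activation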;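 further: 100% = tunicamycin at 10 µg/mL and 0% = DMSO only wells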
#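 incubation = overnight seeding at 37 °C, 6 h compound treatment at 37 °C | assay system = CHO-XBP1 cells stably carrying IRE1-XBP1-driven luciferase reporter | input = 1000 cells per well | detection = luciferase luminescence | dosing = single point, 20 µM final compound, 1% DMSO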
# Jurkat NFkB inh = inhibitors of induced NF-kB luciferase reporter, primary screen, TCR NF-kB activation inhibitor project, cell-based, luminescence, uHTS | Jurkat, PMA/ionomycin-induced NF-kB luciferase reporter | inhibition, % at 4 µM | 0.53% of 330,000 active | AID 435003, 2010; in the data active means inhibition above about 50%
# UPR CHOP act = activators of apoptotic CHOP UPR arm, primary screen, cell-based, CHO-CHOP luciferase reporter, luminescence, uHTS; 0.34% of 330,000 active; UPR activation; percent of tunicamycin response over DMSO baseline; activation, % at 10 µM;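 active means at 10 µM dose, activation of 40% or more, normalized to positive control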;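 further: 100% = tunicamycin at 10 µg/mL and 0% = DMSO alone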
#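 Material: CHO-CHOP cells, stable luciferase reporter of PERK-eIF2a-CHOP signalling; quantity: 500 reporter cells seeded per well; buffer or medium: F12 medium containing 10% fetal bovine serum; compound: one dose, 10 µM in 0.5% DMSO; incubation: 6 h compound treatment, 37 °C; measured by: Steady-Glo luciferase luminescence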
# CRFR2-BP antag = antagonists of CRF-BP/CRF-R2 complex, primary screen, cell-based, HEK293, calcium dye fluorescence, uHTS | CRF-induced calcium fluorescence | inhibition, % at 11.8 µM | 0.59% of 350,000 active;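 active means inhibition of the ligand-induced calcium signal above about 50% at the single tested concentration, limit read from the data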
# An asterisk follows results filed as active; x = no result shown. This is a sample that favours compounds with a hit; in the whole collection about 1.8% have one here.
SMILES,697 NFkB inh,UPR XBP1 act,Jurkat NFkB inh,UPR CHOP act,CRFR2-BP antag
CCOc1ccc(C(=O)Nc2cnn(Cc3ccc(Cl)c(Cl)c3)c2)cc1,-10,3,6,1,73*
CCOC(=O)c1cccc(NS(=O)(=O)Cc2ccccc2)c1,-1,-3,0,-1,149*
COCCN(C(=O)c1oc2ccccc2c1COC)c1c(N)n(CC(C)C)c(=O)[nH]c1=O,8,-1,-4,-2,-3
Cc1ccc(CN(C(=O)c2ccccc2[N+](=O)[O-])C2CCS(=O)(=O)C2)o1 (centres undefined),-34,-7,-7,0,58*
O=C(Nc1ccc(Cl)cc1)Nc1ccccc1C(=O)O,-178,-5,-12,-3,5
CCC1Nc2ncnc(N3CCCCC3)c2N(Cc2ccc(OC)cc2)C1=O (centres undefined),12,0,-9,1,-5
CC1CN(C(=O)Cn2cc(S(=O)(=O)CC(=O)N3CCOCC3)c3ccccc32)CC(C)O1 (centres undefined),3,-4,13,0,2
Cc1ccc(C(=O)NCC(=O)N2CCCN(C)CC2)cc1C,-11,0,8,1,10
Cc1ccc(S(=O)(=O)c2nc(S(C)(=O)=O)sc2N2CCOCC2)cc1,5,-5,25,-1,95*
Oc1ccc(N=Nc2ccc(Br)cc2)c(O)c1,-147,12,-4,2,21
COCCN(CC(=O)Nc1cccc(C)c1C)C(=O)c1ccc(S(=O)(=O)N2CCOCC2)cc1,8,-1,11,1,0
O=C(Nc1ccc(-c2nc3ccccc3o2)cc1)c1ccc(N2CCOCC2)c([N+](=O)[O-])c1,-114,-6,5,-6,-24
CCC(c1nnc(SCC(=O)Nc2c(F)cccc2F)n1Cc1ccccc1)N(C)C (centres undefined),-22,0,-2,0,60*
O=C(Oc1ccccc1)c1ccc(NC(=O)c2ccco2)cc1,-3,3,-15,8,79*
COc1cc(CC2COC(=O)C2(O)Cc2ccc(O)c(OC)c2)ccc1O (centres undefined),-14,-2,12,3,18
Cc1ccccc1CN(C)C(=O)COC(=O)c1ccc2[nH]c(C)c(C)c2c1,-15,-1,-26,1,64*
Cc1ccc(-n2nnnc2SCc2nnc(-c3ccccc3Br)o2)cc1,-6,-1,-7,1,136*
CC(=O)Nc1cccc(NC(=O)CSc2ncc(C(=O)Nc3ccccc3)c(=O)n2C)c1,-8,-5,13,202*,-11
COc1cc(/C=C(\C#N)C(=O)Nc2ccc3c(c2)OCCO3)ccc1O,14,2,-12,8,73*
C[C@H](CO)N1C[C@H](C)[C@H](CN(C)C(=O)Nc2cccc(C(F)(F)F)c2)OCc2cnnn2CCCC1=O,x,x,x,x,-1
CCOC(=O)/C(=C\c1cccnc1)C(=O)c1cc(C(C)=O)c(Nc2ccccc2)s1,-8,-15,16,-11,25
C=CCn1c(SCC(=O)c2ccc(O)c(O)c2)nnc1-c1cccc(C)c1,-13,6,-2,34,4
NC(=O)c1ccccc1NC(=O)Nc1cccc(Cl)c1,11,2,-16,14,-21
CCOc1ccc(S(=O)(=O)n2ccc(C)n2)c2ccccc12,-16,0,-2,-1,55*
COc1ccc(CNC(=O)c2cc3c(C)nc4ccccc4c3o2)c(OC)c1,14,0,43,7,58*
SMILES,697 NFkB inh,UPR XBP1 act,Jurkat NFkB inh,UPR CHOP act,CRFR2-BP antag
O=C(c1n[nH]c2ccccc12)N1CCN(S(=O)(=O)c2ccccc2)CC1,-5,0,-12,0,-2
O=c1[nH]c(SCc2n[nH]c(=S)n2-c2ccccc2)nc2sc3c(c12)CCC3,21,-1,1,-1,93*
CCN(CC)CCN(C(=O)c1cc2c(ccc3ccccc32)oc1=O)c1nc2cc3c(cc2s1)OCCO3,-93,210*,-74,19,-12
Cc1ccc(S(=O)(=O)n2nc(OC(=O)c3ccco3)cc2N)cc1,3,1,-5,0,60*
COc1cccc(/C=C2\SC(=S)N(CCCC(=O)Nc3cccc(C(=O)O)c3)C2=O)c1,x,x,x,x,-32
COc1cc(OC)cc(C(=O)NCC(=O)OCc2cc(=O)oc3cc(OC)ccc23)c1,14,0,5,1,105*
c1ccc(C(c2nnnn2Cc2cccs2)N2CCN(C3CCCC3)CC2)cc1 (centres undefined),-24,-2,-8,-1,65*
CCOc1ccc(C2Nc3ccc4ccccc4c3-c3c2c(=O)oc2ccccc32)cc1 (centres undefined),13,8,27,5,-15
O=C(NCC1CCN(c2ccc(S(=O)(=O)N3CCOCC3)cc2)CC1)Nc1ccccc1F,4,-1,10,1,6
COc1ccc(C2CC(c3cccs3)=NN2C(=O)c2ccccc2)cc1OC (centres undefined),17,0,-20,1,52*
Cc1ccc2nc(NC(=S)NC(=O)c3ccco3)sc2c1,x,x,x,x,-18
CN(C)C(=O)C1CC(=O)OC12CCCCC2 (centres undefined),10,-1,-2,1,114*
CC(=O)c1cc2c(=O)c3cc(C)ccc3oc2nc1C,-19,3,-60,2,8
Cc1csc(=Nc2ccccc2)n1Cc1ccco1,-11,0,-12,0,53*
CCN(C(=O)CSc1nnc(C)c(=O)[nH]1)c1cccc2ccccc12,1,0,9,1,-3
Cc1ccccc1NC(=O)c1cccc(NC(=O)c2ccco2)c1,-4,-5,-9,-1,2
CN(C)S(=O)(=O)c1ccc(NCC2COc3ccccc3O2)c([N+](=O)[O-])c1 (centres undefined),-23,0,-2,2,-31
COc1ccc(/C=N/S(=O)(=O)c2cccs2)cc1,14,0,2,-2,-5
N/C(=N\OC(=O)COc1ccc(Br)cc1)c1ccncc1,-41,3,-19,2,59*
CN(C(=O)COC(=O)c1cccc(S(=O)(=O)N2CCOCC2)c1)C1CCS(=O)(=O)C1 (centres undefined),-6,-1,10,1,-9
